Legend:
L1210 [1] = experiment: Antitumor activity was determined against the ip implanted L1210 leukemia in mice by 45-day survivors in mice at 300 mg/kg (treatment of 1qd schedule) dosage; type: functional, Mus musculus; settings: route intraperitoneal
Procedure, shortened: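 DBA/2J mice in groups of 6 (wt 23-28 g) were inoculated ip with 1×10^6 L1210 cells on day 0. Dosing was ip from 24 h, in 0.9% NaCl with 0.5% Tween-80 (conjugates sonicated), across a range of doses. Mice were observed daily until death or 45 days. Median T/C was computed from survivors per NCI protocols, and ILS = (T/C − 1)×100.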

L1210 [2] = experiment: Antitumor activity was determined against the ic implanted L1210 lymphoid leukemia in mice by range in survival days at 133 mg/kg (1,5,9qd treatment schedule) dosage; Range is 15-22; type: functional, Mus musculus
L1210 [3] = experiment: Antitumor activity against ic implanted L1210 lymphoid leukemia in mice expressed as active dose range (1-5qd treatment schedule) required to produce increase in life span by >25% was determined; Range is 40-80; type: functional, Mus musculus
Procedure, shortened: (§1)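 DBA/2J mice, groups of 6 (26-32 g), got 1 × 10^5 L1210 cells ic on day 0. Dosing was ip starting 24 h later, as a sonicated solution or suspension in 0.9% NaCl with 0.5% Tween-80, over a wide dose range. Mice were followed daily until death. Median survival T/C was taken from survivors per NCI protocols, and ILS = (T/C − 1) × 100. Active range means doses giving ILS ≥25%; optimal dose means greatest ILS.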

L1210 [4] = experiment: Antitumor activity was determined against the ic implanted L1210 lymphoid leukemia in mice by percent increase in life span at 133 mg/kg (1,5,9qd treatment schedule) dosage; type: functional, Mus musculus; procedure, shortened: as §1
L1210 [5] = experiment: Antitumor activity was determined against the ip implanted L1210 leukemia in mice by range in survival days at 40 mg/kg (treatment of 1-5qd schedule) dosage; 24->45; type: functional, Mus musculus; settings: route intraperitoneal
Procedure, shortened: (§2)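 DBA/2J mice, 23-28 g, in groups of 6, were inoculated ip with 1×10^6 L1210 cells on day 0. Dosing was ip starting 24 h later on the stated daily schedules. Conjugates were given as sonicated solutions and reference prodrugs as suspensions in 0.9% NaCl with 0.5% Tween-80. Mice were observed daily until death or 45 days. Median survival T/C was calculated from survivors per NCI protocols.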

P388 [6] = experiment: Antitumor activity was determined against the ip implanted P388 leukemia in mice by percent median survival rate (treated/control) at 60 mg/kg (treatment of 1-5qd schedule) dosage; >45.0/11.0; type: functional, Mus musculus; settings: route intraperitoneal
P388 [7] = experiment: Antitumor activity against ip implanted P388 leukemia in mice expressed as active dose range (1,5,9qd treatment schedule) required to produce increase in life span by >25% was determined; Range is 67-133; type: functional, Mus musculus
Procedure, shortened: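 P388 leukemia: 1 × 10^6 cells were given ip on day 0 to DBA/2J mice, groups of 6 (23-33 g). Treatment was ip from 24 h after inoculation, vehicle 0.9% NaCl with 0.5% Tween-80. Mice were observed daily until death or 45 days. Median survival T/C was calculated from survivors per NCI protocols, and ILS = (T/C − 1) × 100. Active range means doses giving ILS ≥25%; optimal dose means greatest ILS.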

L1210 [8] = experiment: Antitumor activity against ip implanted L1210 leukemia in mice expressed as active dose range (1 qd treatment schedule) required to produce increase in life span by >25% was determined; Range is 300-400; type: functional, Mus musculus
Procedure, shortened: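 DBA/2J mice, groups of 6 (23-28 g), were inoculated ip with 1 × 10^6 L1210 cells on day 0. Dosing was ip from 24 h, in 0.9% NaCl with 0.5% Tween-80 (sonicated solution or suspension). Mice were observed daily until death or day 45. Median survival T/C followed NCI protocols, and ILS = (T/C − 1) × 100. Active range means doses giving ILS ≥25%; optimal dose means greatest ILS.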

L1210 [9] = experiment: Antitumor activity was determined against the ip implanted L1210 leukemia in mice by change in […] at 80 mg/kg (treatment of 1-5qd schedule) dosage; type: functional, Mus musculus; settings: route intraperitoneal
Procedure, shortened: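 DBA/2J mice, 6 per group (wt 23-28 g), inoculated ip with 1×10^6 L1210 cells on day 0. Treatment was given ip in 0.9% NaCl with 0.5% Tween-80, starting 24 h later. Weight change was taken on day 8. Mice were observed daily until death or 45 days. Median survival T/C and %ILS = (T/C − 1) × 100 came from survivors per NCI protocols, and 45-day survivors were counted.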

L1210 [10] = experiment: Antitumor activity against ic implanted L1210 lymphoid leukemia in mice expressed as active dose range (1, 5, 9qd treatment schedule) required to produce increase in life span by >25% was determined; Range is 100-167; type: functional, Mus musculus; procedure, shortened: as §1
L1210 [11] = experiment: Antitumor activity against the ic implanted L1210 lymphoid leukemia in mice expressed as optimal dose (1 qd treatment schedule) required to produce greatest increase in life span was determined
P388 [12] = experiment: Antitumor activity was determined against the ip implanted P388 leukemia in mice by range in survival days at 500 mg/kg (treatment of 1qd schedule) dosage; Range is 23->45; type: functional, Mus musculus; settings: route intraperitoneal
L1210 [13] = experiment: Antitumor activity was determined against the ip implanted L1210 leukemia in mice by range in survival days at 200 mg/kg (treatment of 1-5qd schedule) dosage; Range is 15-17; type: functional, Mus musculus; settings: route intraperitoneal; procedure, shortened: as §2
P388 [14] = experiment: Antitumor activity was determined against the ip implanted P388 leukemia in mice by percent increase in life span at 200 mg/kg (treatment of 1-5qd schedule) dosage; type: functional, Mus musculus; settings: route intraperitoneal
Procedure, shortened: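 DBA/2J mice, 23-33 g, in groups of 6, were inoculated ip with 1×10^6 P388 cells on day 0. Dosing was ip from 24 h on the stated schedules, in 0.9% NaCl with 0.5% Tween-80 (sonicated solution or suspension). Survival was followed daily until death or 45 days. Median T/C was calculated from survivors per NCI protocols, with ILS = (T/C − 1) × 100.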

L1210 [15] = experiment: Antitumor activity against ic implanted L1210 lymphoid leukemia in mice expressed as active dose range (1-5qd treatment schedule) required to produce increase in life span by >25% was determined; Range is 50-300; type: functional, Mus musculus; procedure, shortened: as §1
AMML = experiment: Compound was tested for the inhibition of AMML (acute myelomonocytic leukemia); type: functional, cell-based; settings: Homo sapiens
Procedure, shortened: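 Human leukemia and solid tumor cells in culture were exposed to compound for 48 h. Viability was scored by trypan blue dye exclusion. IC50 (50% inhibition) was estimated from response curves of three separate experiments.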

P388 [16] = experiment: Antitumor activity was determined against the ip implanted P388 leukemia in mice by range in survival days at 200 mg/kg (treatment of 1-5qd schedule) dosage; Range is 22-24; type: functional, Mus musculus; settings: route intraperitoneal
P388 [17] = experiment: Antitumor activity was determined against the ip implanted P388 leukemia in mice by change in […] at 200 mg/kg (treatment of 1-5qd schedule) dosage; type: functional, Mus musculus; settings: route intraperitoneal
Procedure, shortened: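 P388 leukemia, 1×10^6 cells implanted ip on day 0 into DBA/2J mice, groups of 6 (wt 23-33 g). Dosing ip started 24 h post-inoculation, vehicle 0.9% NaCl containing 0.5% Tween-80. Animals were observed daily until death or 45 days. Outputs were weight change, median survival T/C from survivors per NCI protocols, and %ILS = (T/C − 1) × 100.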

Structure (SMILES): CCCCCCCCCCCCCCCC(=O)OC[C@H](COP(=O)(O)OP(=O)(O)OC[C@H]1O[C@@H](n2ccc(N)nc2=O)[C@@H](O)[C@@H]1O)OC(=O)CCCCCCCCCCCCCCC
- Survivors (L1210 [1]): 1
- Range (L1210 [2]): 15
- Active dose range (L1210 [3]): 40 mg/kg/day
- ILS (L1210 [4]): 150
- Range (L1210 [5]): 24

Structure (SMILES): CCCCCCCCCCCCCCCCOCC(COP(=O)(O)OP(=O)(O)OC[C@H]1O[C@@H](n2ccc(N)nc2=O)[C@@H](O)[C@@H]1O)OC(=O)CCCCCCCCCCCCCCC (mixture of isomers)
- T/C (P388 [6]): >45%
- Active dose range (P388 [7]): 67 mg/kg/day
- Active dose range (L1210 [8]): 300 mg/kg/day
- Weight change (L1210 [9]): 0.33 g mouse-1
- Active dose range (L1210 [10]): 100 mg/kg/day
- Optimal dose (L1210 [11]): 500 mg

Structure (SMILES): CCCCCCCCCCCCCCCCCCOCC(COP(=O)(O)OP(=O)(O)OC[C@H]1O[C@@H](n2ccc(N)nc2=O)[C@@H](O)[C@@H]1O)OC(=O)CCCCCCCCCCCCCCC (mixture of isomers)
- Range (P388 [12]): 23

Structure (SMILES): Nc1ccn([C@@H]2O[C@H](CO)[C@@H](O)[C@@H]2O)c(=O)n1 [CYTARABINE]
- Range (L1210 [13]): 15
- ILS (P388 [14]): 109
- Active dose range (L1210 [15]): 50 mg/kg/day
- IC50 (AMML): 2300 nM
- Range (P388 [16]): 22
- Weight change (P388 [17]): -3.62 g mouse-1

Reference: ChEMBL document CHEMBL1123247, “Nucleoside conjugates. 7. Synthesis and antitumor activity of 1-beta-D-arabinofuranosylcytosine conjugates of ether lipids” (J Med Chem, 1986)
